From ChEMBL document CHEMBL4304816, “A Novel Biphenyl-based Chemotype of Retinoid X Receptor Ligands Enables Subtype and Heterodimer Preferences” (ACS Med Chem Lett, 2019)
The source made the active and inactive calls. No cut-off for these calls is given here.

Key:
Assay type in all cases: cell-based
[1] = molecular target: T1, Retinoic acid receptor beta (Homo sapiens) (UniProt P10826); test: Agonist activity at Gal4-LBD fused RARbeta (unknown origin) expressed in HEK293T cells at 10 uM after 14 to 16 hrs by dual-Glo luciferase assay
T1 sequence (whole entry): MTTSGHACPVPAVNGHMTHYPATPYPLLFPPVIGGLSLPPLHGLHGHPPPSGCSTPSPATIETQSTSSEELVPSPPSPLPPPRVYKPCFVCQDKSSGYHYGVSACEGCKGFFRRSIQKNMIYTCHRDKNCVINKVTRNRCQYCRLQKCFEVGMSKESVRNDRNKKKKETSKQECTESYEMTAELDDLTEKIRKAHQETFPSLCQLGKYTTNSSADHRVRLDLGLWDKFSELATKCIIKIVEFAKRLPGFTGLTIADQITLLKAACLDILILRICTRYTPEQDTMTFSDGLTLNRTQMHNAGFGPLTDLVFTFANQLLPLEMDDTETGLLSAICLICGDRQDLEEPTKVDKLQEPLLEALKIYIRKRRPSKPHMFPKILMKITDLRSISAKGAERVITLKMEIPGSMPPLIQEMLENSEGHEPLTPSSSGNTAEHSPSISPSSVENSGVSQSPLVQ
In short: (§1)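 Gal4-hybrid reporter gene selectivity panel of related nuclear receptors (PPARα/β/γ, RARα/β/γ) in HEK293T cells. Activity is read as mean fold activation versus 0.1% DMSO vehicle, n ≥ 2.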

[2] = molecular target: T2, Peroxisome proliferator-activated receptor delta (Homo sapiens) (UniProt Q03181); test: Agonist activity at Gal4-LBD fused PPARbeta (unknown origin) expressed in HEK293T cells at 10 uM after 14 to 16 hrs by dual-Glo luciferase assay; in short: as §1
T2 sequence (whole entry): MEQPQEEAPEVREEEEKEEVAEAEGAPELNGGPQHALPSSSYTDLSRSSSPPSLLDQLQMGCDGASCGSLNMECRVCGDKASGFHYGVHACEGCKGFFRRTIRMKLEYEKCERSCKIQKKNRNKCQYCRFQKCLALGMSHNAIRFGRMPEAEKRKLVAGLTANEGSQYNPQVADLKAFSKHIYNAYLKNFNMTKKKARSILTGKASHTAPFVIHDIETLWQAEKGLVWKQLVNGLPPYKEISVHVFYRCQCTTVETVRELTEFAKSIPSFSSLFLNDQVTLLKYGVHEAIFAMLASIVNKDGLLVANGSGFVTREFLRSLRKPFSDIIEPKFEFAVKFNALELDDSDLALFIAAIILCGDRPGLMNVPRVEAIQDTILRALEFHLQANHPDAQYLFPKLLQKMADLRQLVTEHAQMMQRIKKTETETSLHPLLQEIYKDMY

[3] = molecular target: T3, Peroxisome proliferator-activated receptor gamma (Homo sapiens) (UniProt P37231); test: Agonist activity at Gal4-LBD fused PPARgamma (unknown origin) expressed in HEK293T cells at 10 uM after 14 to 16 hrs by dual-Glo luciferase assay; in short: as §1
T3 sequence (whole entry): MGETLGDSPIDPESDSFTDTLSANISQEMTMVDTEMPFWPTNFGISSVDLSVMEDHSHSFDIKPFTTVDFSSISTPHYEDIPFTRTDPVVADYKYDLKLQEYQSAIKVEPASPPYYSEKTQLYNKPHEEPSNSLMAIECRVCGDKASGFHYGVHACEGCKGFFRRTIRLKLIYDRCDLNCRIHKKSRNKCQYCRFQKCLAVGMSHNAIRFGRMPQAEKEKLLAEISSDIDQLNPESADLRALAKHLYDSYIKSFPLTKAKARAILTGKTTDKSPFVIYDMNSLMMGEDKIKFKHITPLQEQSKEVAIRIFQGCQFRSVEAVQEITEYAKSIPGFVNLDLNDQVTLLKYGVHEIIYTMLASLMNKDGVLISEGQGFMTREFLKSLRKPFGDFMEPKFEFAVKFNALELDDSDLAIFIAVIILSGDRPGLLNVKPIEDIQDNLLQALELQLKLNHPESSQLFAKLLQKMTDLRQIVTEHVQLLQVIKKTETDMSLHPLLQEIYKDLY

[4] = molecular target: T4, Retinoic acid receptor RXR-alpha (Homo sapiens, UniProt P19793); test: Agonist activity at Gal4-LBD fused RXRalpha (unknown origin) expressed in HEK293T cells after 14 to 16 hrs by dual-Glo luciferase assay
T4 sequence (P19793 whole entry): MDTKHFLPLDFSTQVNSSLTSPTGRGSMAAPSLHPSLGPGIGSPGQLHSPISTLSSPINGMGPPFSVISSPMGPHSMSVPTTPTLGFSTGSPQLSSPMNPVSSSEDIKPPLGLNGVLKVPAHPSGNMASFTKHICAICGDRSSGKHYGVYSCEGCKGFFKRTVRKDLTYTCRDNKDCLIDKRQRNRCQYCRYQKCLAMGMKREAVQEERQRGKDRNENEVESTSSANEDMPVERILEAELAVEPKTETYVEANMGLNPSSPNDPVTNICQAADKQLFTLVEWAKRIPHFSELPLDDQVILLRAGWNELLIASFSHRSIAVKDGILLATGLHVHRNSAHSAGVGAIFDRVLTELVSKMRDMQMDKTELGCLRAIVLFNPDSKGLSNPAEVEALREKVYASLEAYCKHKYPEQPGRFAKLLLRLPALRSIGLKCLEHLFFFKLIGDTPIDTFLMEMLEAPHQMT
In short: (§2)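 Gal4-hybrid RXRα/β/γ reporter gene assays in HEK293T cells. Fold activation is the maximal fold activation versus 0.1% DMSO.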

[5] = molecular target: T5, Retinoic acid receptor RXR-beta (Homo sapiens, UniProt P28702); test: Agonist activity at Gal4-LBD fused RXRbeta (unknown origin) expressed in HEK293T cells after 14 to 16 hrs by dual-Glo luciferase assay; in short: as §2
T5 sequence (P28702 whole entry): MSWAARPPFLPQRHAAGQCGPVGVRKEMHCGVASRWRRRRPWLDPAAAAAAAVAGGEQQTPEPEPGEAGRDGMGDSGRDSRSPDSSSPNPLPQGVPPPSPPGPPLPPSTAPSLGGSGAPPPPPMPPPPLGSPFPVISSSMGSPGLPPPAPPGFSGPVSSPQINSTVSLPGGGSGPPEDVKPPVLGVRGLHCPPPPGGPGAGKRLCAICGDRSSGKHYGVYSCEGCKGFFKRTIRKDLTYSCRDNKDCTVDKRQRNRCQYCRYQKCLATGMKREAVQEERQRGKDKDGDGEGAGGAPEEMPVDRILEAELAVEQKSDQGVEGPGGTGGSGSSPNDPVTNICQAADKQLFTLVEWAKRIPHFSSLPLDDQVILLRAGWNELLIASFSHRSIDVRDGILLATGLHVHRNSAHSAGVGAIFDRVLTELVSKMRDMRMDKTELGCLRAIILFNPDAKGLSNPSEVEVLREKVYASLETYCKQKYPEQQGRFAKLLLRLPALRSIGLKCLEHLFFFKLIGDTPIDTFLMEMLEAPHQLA

| Activity [1] | Activity [2] | Activity [3] | EC50 [4] | EC50 [5] | SMILES |
| --- | --- | --- | --- | --- | --- |
| Active | Active | Active | 0.21 µM | 0.29 µM | Cc1cc(-c2cc(C(F)(F)F)cc(C(F)(F)F)c2)ccc1CC(=O)O |
|  |  |  | 8 µM | 12 µM | Cc1cc(-c2ccc(C(=O)O)cc2)cc(C(C)(C)C)c1 |
| Active | Active | Active |  | 6.6 µM | Cc1cc(-c2cc(C(C)(C)C)cc(C(C)(C)C)c2)ccc1C(=O)O |
